This note sets out measurements from ChEMBL document CHEMBL1122890, “Resolved monophenolic 2-aminotetralins and 1,2,3,4,4a,5,6,10b-octahydrobenzo[f]quinolines: structural and stereochemical considerations for centrally acting pre- and postsynaptic dopamine-receptor agonists” (1985).

For test [1], the species on record is Rattus norvegicus. The test can be described thus: Evaluated for dopa accumulation (biochemical activity) in rat striatum. The test is classed as functional. The method in brief: (§1)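 Male Sprague-Dawley rats, 200-300 g. Compound dissolved in saline (sometimes with a little glacial acetic acid or warming), neutral pH, given sc at 50 μmol/kg. Dopa in limbic forebrain and striatum was measured by HPLC with electrochemical detection and expressed as percent of controls.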

The species entered for test [2] is Rattus norvegicus. The test can be described thus: Evaluated for dopa accumulation (biochemical activity) in rat limbic system. In kind it is functional. Summed up: as §1
Test [3] deals with Rattus norvegicus. The experiment in a line: Evaluated for the dose giving a half-maximal decrease of dopa formation in the rat brain, at a dose of 39000 (nmol/kg). The test is classed as functional. The method in brief: (§2)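 Male Sprague-Dawley rats (200-300 g) received sc doses in saline, neutral pH. Dopa was measured in each brain area by HPLC with electrochemical detection. A separate dose-response curve was built per substance and brain area from four to six dose levels (n = 3-5). The dose giving half-maximal decrease of Dopa formation was estimated from that curve. Student's t-test was used, p ≤ 0.05.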

Test [4] has as its system Rattus norvegicus. The test can be described thus: Evaluated for dopa accumulation (biochemical activity) in rat limbic system; Inactive at 50 umol/kg. The test is classed as functional, organism-based. The method in brief: as §1
The test system of test [5] is Rattus norvegicus. The test can be described thus: Evaluated for dopa accumulation (biochemical activity) in rat striatum; Inactive at 50 umol/kg. The test is classed as functional, organism-based. The method in brief: as §1
Test [6] deals with Rattus norvegicus. The test can be described thus: Evaluated for the dose giving a half-maximal decrease of dopa formation in the rat brain, at a dose of 13000 (nmol/kg). In kind it is functional. The method in brief: as §2
For test [7], the system named is Rattus norvegicus. The experiment in a line: Evaluated for the dose giving a half-maximal decrease of dopa formation in the rat brain, at a dose of 310 (nmol/kg). The test is classed as functional. The method in brief:
as §2

The subject of test [8] is Rattus norvegicus. The test can be described thus: Evaluated for the dose giving a half-maximal decrease of dopa formation in the rat brain, at a dose of 213000 (nmol/kg). In kind it is functional. The method in brief:
as §2

Test [9] deals with Rattus norvegicus. The test can be described thus: Evaluated for the dose giving a half-maximal decrease of dopa formation in the rat brain, at a dose of 50000 (nmol/kg). The test is classed as functional. Summed up:
as §2

Test [10] has as its system Rattus norvegicus. The experiment in a line: Evaluated for the dose giving a half-maximal decrease of dopa formation in the rat brain, at a dose of 31000 (nmol/kg). In kind it is functional. Summed up: as §2
Test [11] has as its system Rattus norvegicus. The experiment in a line: Evaluated for the dose giving a half-maximal decrease of dopa formation in the rat brain, at a dose of 3100 (nmol/kg). In kind it is functional. The method in brief: as §2
Test [12] deals with Rattus norvegicus. The experiment in a line: Evaluated for the dose giving a half-maximal decrease of dopa formation in the rat brain, at a dose of 1300 (nmol/kg). The test is classed as functional. Summed up: as §2

The source made the active and inactive calls. The rule behind the calls is not given here.

Consider `CCCN(CCC)[C@H]1CCc2ccc(O)cc2C1`, for which the ED50 was determined as 2.4 µmol/kg in the test filed under Rattus norvegicus [1] and 1.9 µmol/kg in the test filed under Rattus norvegicus [2].
With `CN1CCc2cccc3c2[C@H]1Cc1ccc(O)c(O)c1-3` [APOMORPHINE], the ED50 turned out to be 0.22 µmol/kg in the test filed under Rattus norvegicus [1] and 0.19 µmol/kg in the test listed under Rattus norvegicus [2].
`CCCN(CCC)[C@@H]1CCc2c(O)cccc2C1.Cl`: the values for the ED50 in the test listed under Rattus norvegicus [1] and in the test listed under Rattus norvegicus [2] were 0.65 µmol/kg and 0.41 µmol/kg, respectively. Besides, the Accumulation counts with Rattus norvegicus [3] is less than 43.
Consider `CCCN(CCC)[C@@H]1CCc2ccc(O)cc2C1`, for which the ED50 turned out to be 0.011 µmol/kg in the test filed under Rattus norvegicus [1] and 0.0095 µmol/kg in the test listed under Rattus norvegicus [2].
For `CCCN1CCC[C@H]2c3cccc(O)c3CC[C@H]21`, the ED50 entry in the test on Rattus norvegicus [4] and in the test on Rattus norvegicus [5] was “inactive” each time.
For `CCCN1CCC[C@H](c2cccc(O)c2)C1.Cl`, the ED50 worked out at 1.3 µmol/kg in the test filed under Rattus norvegicus [1] and 1 µmol/kg in the test listed under Rattus norvegicus [2]. Further, the Accumulation counts in the test on Rattus norvegicus [6] worked out at 78.
Turning to `CCCN(CCC)[C@H]1CCc2c(O)cccc2C1.Cl`, the Accumulation counts in the test on Rattus norvegicus [7] is less than 155 Counts. Also, the ED50 in the test listed under Rattus norvegicus [1] and in the test listed under Rattus norvegicus [2] was 0.0037 µmol/kg in each case.
As to `CCCN1CCC[C@@H](c2cccc(O)c2)C1.Cl` [PRECLAMOL HYDROCHLORIDE], the Accumulation counts with Rattus norvegicus [8] is 12. The ED50 is 1.7 µmol/kg in the test listed under Rattus norvegicus [1] and 0.8 µmol/kg in the test filed under Rattus norvegicus [2].
`Br.CCCCN1CCCC2c3cc(O)ccc3CC[C@H]21` (some centres undefined): the ED50 result with Rattus norvegicus [4] and with Rattus norvegicus [5] was “inactive” in each case. Further, in the test on Rattus norvegicus [9], the Accumulation counts is given as less than 75.
Turning to `CCCN1CCC[C@@H]2c3cccc(O)c3CC[C@H]21`, the ED50 in the test listed under Rattus norvegicus [1] was 0.41 µmol/kg; in the test filed under Rattus norvegicus [2], 0.32 µmol/kg. For the same compound, the Accumulation counts is given as less than 138 Counts with Rattus norvegicus [10], 31 with Rattus norvegicus [9] and less than 59 Counts in the test with Rattus norvegicus [11]. Also, the ED50 entry in the test on Rattus norvegicus [4] and in the test on Rattus norvegicus [5] was “inactive” throughout.
Take `CCCN1CCC[C@H]2c3cccc(O)c3CC[C@@H]21`: the ED50 in the test filed under Rattus norvegicus [1] and in the test filed under Rattus norvegicus [2] was 0.014 µmol/kg in each case. For the same compound, the Accumulation counts in the test on Rattus norvegicus [12] is less than 62 Counts; with Rattus norvegicus [11], less than 78 Counts.

What is called ED50 is the dose at which the effect has come halfway, by size or by number of responders.
